From ChEMBL document CHEMBL1148082, “Cucurbitacins, cell adhesion inhibitors from Conobea scoparioides” (J Nat Prod, 1994)
Activity calls are given as the source filed them. No cut-off for these calls is given here.

Tests used:
Homo sapiens [1] = species on record: Homo sapiens; assay: Inhibition of actin polymerization in fMLP-stimulated human neutrophils assessed as positive fluorescence signal at 10 uM
How it was run: (§1)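 Human peripheral blood neutrophils were preincubated with compound for 45 min at 37° in PBS with Ca²⁺/Mg²⁺ and 10% fetal calf serum. They were then stimulated with fMLP (1 × 10⁻⁸ M final) for 1 min at 37°. Cells were fixed and permeabilized for at least 30 min at room temperature in 3% paraformaldehyde with lysophosphatidylcholine (12.5 µg/ml), pH 7.6. They were then stained with NBD-phalloidin for 15 min at 37° and analysed by flow cytometry (ex 488, em 530 nm). The value is the percent of cells with fluorescence above background.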

Homo sapiens [2] = species on record: Homo sapiens; assay: Inhibition of actin polymerization in fMLP-stimulated human neutrophils assessed as positive fluorescence signal at 1 uM; how it was run: as §1
JY [3] = assay: Cytotoxicity against human JY cells assessed as inhibition of thymidine uptake at 0.3 uM by scintillation counting; format: functional
How it was run: (§2)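 PKH26-stained JY cells were held at 37° with compound (0.3, 1.0, 3.3 or 50 μM) for 24 h and pulsed with tritiated thymidine during the last 5 h. Uptake was counted by scintillation and expressed as % inhibition.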

JY [4] = assay: Cytotoxicity against human JY cells assessed as inhibition of thymidine uptake at 1 uM by scintillation counting; format: functional; how it was run: as §2
JY [5] = assay: Cytotoxicity against human JY cells assessed as inhibition of thymidine uptake at 3.3 uM by scintillation counting; format: functional; how it was run: as §2
Homo sapiens [6] = species on record: Homo sapiens; assay: Inhibition of actin polymerization in fMLP-stimulated human neutrophils assessed as positive fluorescence signal at 3.3 uM; how it was run: as §1
Homo sapiens [7] = species on record: Homo sapiens; assay: Inhibition of actin polymerization in fMLP-stimulated human neutrophils assessed as positive fluorescence signal at 0.33 uM; how it was run: as §1
JY [8] = assay: Cytotoxicity against human JY cells assessed as inhibition of thymidine uptake up to 5 hrs; format: functional, cell-based
How it was run: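 Proliferation assay in PKH26-stained JY cells exposed to test compounds at 37° for 5 h, with a tritiated thymidine pulse over the final 5 h. Thymidine uptake was quantitated by scintillation counting.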

JY [9] = assay: Cytotoxicity against human JY cells after 48 hrs by MTT assay; format: functional, cell-based
How it was run: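 PKH26-stained JY cells incubated at 37° with test compounds for 48 h. MTT added for the last 4 h. Cells and formazan crystals were solubilized, and colour was read on an ELISA plate reader.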

JY [10] = assay: Cytotoxicity against human JY cells up to 45 mins; format: functional, cell-based
How it was run: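 Washout format: stained JY cells were treated with compounds for 45 min, matching the adhesion assay length, then washed extensively. Cells were then either incubated 24 h with a tritiated thymidine pulse in the last 5 h and scintillation counting, or run in the 48-h MTT assay.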

JY [11] = assay: Effect on cell activation in human JY cells assessed as inhibition of Ca2+ flux; format: functional, cell-based
[12] = biological target: Protein kinase C (PKC) (Homo sapiens) (UniProt O94806+P41743+P17252+P05129+Q05655+P05771+Q05513+Q02156+P24723+Q15139+Q04759); assay: Inhibition of PKC in human JY cells; format: cell-based
JY [13] = assay: Cytotoxicity against human JY cells assessed as inhibition of thymidine uptake at 50 uM by scintillation counting; format: functional; how it was run: as §2

Structure (SMILES) | inhibition (Homo sapiens [1]) [%] | inhibition (Homo sapiens [2]) [%] | inhibition at 0.3 µM (JY [3]) [%] | inhibition at 1 µM (JY [4]) [%] | inhibition at 3.3 µM (JY [5]) [%] | inhibition (Homo sapiens [6]) [%] | inhibition (Homo sapiens [7]) [%] | Activity (JY [8]) | Activity (JY [9]) | Activity (JY [10]) | Activity (JY [11]) | Activity [12] | inhibition at 50 µM (JY [13]) [%]
C=C1[C@@H](C)[C@H]2[C@H](Cc3ccccc3)NC(=O)[C@]23OC(=O)/C=C/[C@H](O)CCC[C@@H](C)C/C=C/[C@H]3[C@@H]1O | 4.2 | 45.5 |  |  |  |  |  |  |  |  |  |  | 
CC(=O)OC(C)(C)/C=C/C(=O)[C@](C)(O)[C@H]1[C@H](O)C[C@@]2(C)[C@@H]3CC=C4[C@H](C[C@H](O)C(=O)C4(C)C)[C@]3(C)C(=O)C[C@]12C [CUCURBITACIN B] |  | 19.5 | 39 | 63 | 71 | 9.6 | 29.8 |  |  |  |  |  | 
CC(C)(O)/C=C/C(=O)[C@](C)(O)[C@H]1[C@H](O)C[C@@]2(C)[C@@H]3CC=C4[C@@H](C[C@H](O)C(=O)C4(C)C)[C@]3(C)C(=O)C[C@]12C [CUCURBITACIN D] |  | 64.6 | 12 | 45 | 58 | 24.3 | 75.2 |  |  |  |  |  | 
CC(=O)OC(C)(C)/C=C/C(=O)[C@](C)(O)[C@H]1[C@H](O)C[C@@]2(C)[C@@H]3CC=C4[C@@H](C=C(O)C(=O)C4(C)C)[C@]3(C)C(=O)C[C@]12C [CUCURBITACIN E] |  | 24.7 | 19 | 60 | 68 | 3.8 | 21.5 | inactive | Active | Toxic | inactive | inactive | 
CC(C)(O)/C=C/C(=O)[C@](C)(O)[C@H]1[C@H](O)C[C@@]2(C)[C@@H]3CC=C4[C@@H](C=C(O)C(=O)C4(C)C)[C@]3(C)C(=O)C[C@]12C [CUCURBITACIN I] |  | 15.3 | 34 | 63 | 58 | 20.5 | 60.5 |  |  |  | inactive | inactive | 
CC(C)(O)CCC(=O)[C@@](C)(O)C1[C@H](O)C[C@@]2(C)[C@@H]3CC=C4C(C=C(O)C(=O)C4(C)C)[C@]3(C)C(=O)C[C@]12C (stereo partly specified) [CUCURBITACIN L] |  | 79.2 |  |  |  | 77.7 | 86.2 |  |  |  |  |  | 69
CC(C)(O)CCC(=O)[C@](C)(O)[C@H]1[C@H](O)C[C@@]2(C)[C@@H]3CC=C4[C@@H](C[C@H](O)C(=O)C4(C)C)[C@]3(C)C(=O)C[C@]12C [CUCURBITACIN R] |  | 82.8 | 20 | 22 | 7 | 86 | 79.2 |  |  |  | inactive | inactive | 74
